Screens (PubChem)
This is a sample that favours compounds with a hit; in the whole collection about 2.9% have one here.
HTRA1 inh = HTRA1 serine protease inhibitors, primary screen, biochemical, fluorescence polarization, HTS; recombinant HTRA1, FP-rhodamine activity-based probe; inhibition, % at 5.96 µM; 340,000 compounds, 0.5% hits; AID 504803, 2011; in the data active = inhibition above about 36%;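 also: 0% = enzyme with DMSO and 100% = wells lacking enzyme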
SIAE inh = human SIAE inhibitors, primary screen, biochemical, fluorescence polarization, FP-Rh probe, 1536-well HTS. 370,000 compounds, 0.69% hits. Sialate O-acetylesterase (Homo sapiens), Q9HAT2. inhibition, % at 9.66 µM. SIAE FP-Rh probe binding;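 active = inhibition above a cutoff: mean of compounds within the control limits plus 3 SD of those, cut at about 17% in these data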;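 also: 0% = plate median of compound wells and 100% = probe without SIAE protein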
Target sequence (Q9HAT2 whole entry, looked up): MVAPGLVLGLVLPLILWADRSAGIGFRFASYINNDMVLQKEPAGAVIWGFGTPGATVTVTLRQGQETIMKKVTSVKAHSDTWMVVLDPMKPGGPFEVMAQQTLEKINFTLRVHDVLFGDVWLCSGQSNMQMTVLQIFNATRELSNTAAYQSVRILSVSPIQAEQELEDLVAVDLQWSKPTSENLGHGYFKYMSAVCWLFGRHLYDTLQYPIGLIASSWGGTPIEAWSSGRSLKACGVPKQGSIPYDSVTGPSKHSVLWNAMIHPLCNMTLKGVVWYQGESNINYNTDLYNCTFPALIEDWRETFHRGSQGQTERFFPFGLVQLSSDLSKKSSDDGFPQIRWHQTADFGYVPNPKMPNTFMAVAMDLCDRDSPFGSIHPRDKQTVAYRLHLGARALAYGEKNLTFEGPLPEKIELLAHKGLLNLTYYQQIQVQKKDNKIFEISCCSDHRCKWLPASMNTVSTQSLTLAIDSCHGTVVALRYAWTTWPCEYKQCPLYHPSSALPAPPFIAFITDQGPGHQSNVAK
PAD4 inh = human PAD4 inhibitors, primary screen, biochemical, fluorescence polarization, 1536-well format; recombinant PAD4, RCA probe fluorescence polarization; inhibition, % at 6.36 µM; 330,000 compounds, 0.41% hits; AID 485272, 2010;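 active = percent inhibition above a cutoff equal to the mean of all tested compounds plus 3 SD, cut at about 15% in these data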;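 also: 0% = PAD4 with RCA probe and DMSO and 100% = probe without PAD4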
PRMT1 FP inh = PRMT1 methyltransferase inhibitors, primary screen, biochemical, fluorescence polarization; recombinant PRMT1, activity-based probe fluorescence polarization; inhibition, % at 2.79 µM; 370,000 compounds, 1.3% hits; AID 652257, 2013;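 active = inhibition above about 21% made by adding two undisclosed values, limit read from the data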
TCR-CD3 inh = inhibitors of human TCR-CD3 interaction, primary screen, biochemical, fluorescence, TAMRA-labeled TCR probe. AID 651800, 2012. T-cell receptor (TCR). inhibition, % at 9.4 µM. 360,000 compounds, 0.37% hits; in the data active = inhibition above about 19%;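 also: recombinant mutant TCR 2C K166C tagged with TAMRA read by polarization; 0% = receptor in buffer alone and 100% = receptor with positive control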
mABHD4 FP = ABHD4 inhibitors, primary screen, biochemical, fluorescence polarization, mouse | (Lyso)-N-acylphosphatidylethanolamine lipase (Mus musculus), Q8VD66 | purified mABHD4, FP-Rh probe fluorescence polarization | inhibition, % at 8.92 µM | 370,000 compounds, 0.54% hits;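 active = inhibition exceeding the mean over every tested compound plus 3 SD, cut at about 30% in these data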;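 also: 0% = plate median of compound wells and 100% = S159A mutant with DMSO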
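Assay system: mABHD4 protein; medium: HEPES pH 7.0, NaCl, Pluronic buffer; dosing: 8.92 µM, single dose; schedule: 45 min + 60 min at 25 °C; signal: FP readout, ex 525 nm / em 598 nm; read-out: normalized percent inhibition of probe labeling; repeats: single replicate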
PRMT1 confirm = PRMT1 methyltransferase inhibitors, confirmation, biochemical, fluorescence polarization, triplicate; shares compounds with PRMT1 FP inh; AID 687036, 2013; inhibition, % at 2.79 µM; 3,300 compounds, 42% hits; recombinant His-PRMT1, activity-based probe fluorescence polarization;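 active = mean inhibition across replicates above the hit cutoff derived for the earlier primary screen, cut at about 22% in these data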
* = called active by the depositor; x = not tested or not shown.

SMILES | HTRA1 inh | SIAE inh | PAD4 inh | PRMT1 FP inh | TCR-CD3 inh | mABHD4 FP | PRMT1 confirm
CCCCNC(=O)NS(=O)(=O)c1ccc(NC(=O)CSc2nnc(-c3ccc(Cl)cc3)n2N)cc1 | x | 2 | x | 5 | x | 1 | x
COc1ccc(C(C#N)=C2C=CC(=NO)C=C2)cc1 | 3 | -12 | 3 | 28* | 3 | -3 | 6
O=C(CC(=O)c1cc(Cl)ccc1O)c1ccccc1 | -12 | 1 | 4 | 0 | -1 | 6 | x
COc1ccc2c(c1)CCCN2C(=O)C1CCCN(S(=O)(=O)c2cccs2)C1 (centres undefined) | x | 4 | x | -12 | x | 0 | x
CC(=O)c1ccc2c(c1)C1C=CCC1C(c1ccncc1)N2 (centres undefined) | 15 | 8 | -10 | 9 | 0 | 21 | x
CC(=O)Nc1ccc(-c2csc(NNC(=O)c3ccccc3)n2)cc1 | 0 | 9 | -5 | 26* | -13 | -20 | 0
O=C(c1ccc2c3n(nc2c1)-c1ccccc1CO3)N1CCOCC1 | -2 | x | 6 | x | x | x | x
Nc1ccccc1SC(CC(=O)c1ccccc1)c1ccc([N+](=O)[O-])cc1 (centres undefined) | -17 | 6 | x | 83* | 1 | 23 | 61*
COc1ccc(C(=O)NCc2nnc(SCC(=O)c3ccccc3)o2)cc1 | 5 | 2 | -1 | -6 | 1 | -5 | x
CCN1CCN(C(=S)c2ccc([N+](=O)[O-])cc2)CC1 | 5 | -4 | 4 | 34* | 8 | -2 | 35*
COC(=O)N/N=C/c1cc(Br)ccc1O | 4 | 0 | -1 | 3 | -4 | -4 | x
COc1ccc(-n2c(SCC(=O)Nc3ccccc3OC)nc(O)cc2=O)cc1 | -7 | -4 | 1 | 1 | 2 | -4 | x
N#Cc1c(-c2ccncc2)c2c([nH]c1=S)CCCC2 | -3 | 4 | -9 | 37* | 8 | 0 | 8
CCOC(=O)[C@]12CCCC=C1N(Cc1ccc(OC)cc1)C(=O)[C@@H]2CC(=O)N1CCN(C(=O)c2ccco2)CC1 | x | -6 | x | 3 | x | 1 | x
CC(=O)CCC(=O)OCC(=O)Nc1ccc(SC(F)F)cc1 | 1 | 0 | 3 | 27* | -1 | 1 | 24*
CC1(C)CC(=O)C(CS(=O)(=O)c2ccccc2)=C(O)C1 | -3 | 1 | -6 | 27* | 0 | -1 | 22*
CCCC1CCC2(CCCN2CCOC(=O)Nc2ccc(Br)cc2)CC1 (centres undefined) | x | 0 | x | 1 | x | 7 | x
COc1ccccc1/C=C/C(=O)c1cc(Br)ccc1OC(=O)c1ccco1 | -25 | -7 | -4 | -3 | 4 | -16 | x
N#CC1=C(N)Oc2n[nH]c(-c3cccs3)c2C1c1ccncc1 (centres undefined) | -4 | -2 | -11 | -2 | 1 | 1 | x
CC(=C/C(=O)O)/C=C/c1ccco1 | 0 | 5 | -5 | 0 | -1 | 10 | x
CCc1ccc2[nH]c(=O)c(CN(CCN(C)C)C(=S)NCc3ccco3)cc2c1 | 14 | 3 | -2 | 33* | 3 | 9 | 2
CC(C)N(C(=O)c1nn(C)c2c1CSc1ccccc1-2)C1CCCCC1 | -22 | 1 | -5 | 39* | -4 | -9 | 14
O=S1(=O)CC(O)C(O)CS1 (centres undefined) | x | 1 | x | 81* | 1 | 5 | 85*
C[C@@H]1CN(C(=O)OC(C)(C)C)CCN1c1ccc(N2CC[C@H](O)C2)c(C#N)c1 | x | 1 | x | 10 | -4 | 4 | x
CC1CCC2C(=O)N(c3cccc(OS(=O)(=O)c4ccccc4)c3)C(=O)C2C1 (centres undefined) | 0 | -1 | 1 | 1 | -7 | 2 | x
SMILES | HTRA1 inh | SIAE inh | PAD4 inh | PRMT1 FP inh | TCR-CD3 inh | mABHD4 FP | PRMT1 confirm
CC(=O)NS(=O)(=O)c1ccc(NC(=O)/C=C/c2ccc(C)o2)cc1 | -2 | 8 | 2 | 27* | 0 | 0 | 77*
FC(F)(F)c1nc(=S)c2ccccc2[nH]1 | -2 | 1 | x | 33* | 2 | 4 | 25*
COc1ccc2ccccc2c1C=Nn1c(-c2n[nH]c3c2CCC3)n[nH]c1=S | x | 0 | x | 3 | x | -3 | x
CSc1ccc(C2C(C(=O)c3ccco3)=C(O)C(=O)N2c2nnc(SC)s2)cc1 (centres undefined) | -9 | 2 | -28 | 65* | -4 | -15 | 34*
C(=C\c1ccco1)/c1ccc2ccccc2n1 | x | 4 | -3 | 38* | 13 | 21 | 12
CCN(CC)CCn1c(SCC(=O)Nc2ccc(F)cc2)nc2c(sc3ccccc32)c1=O | x | x | 1 | x | x | x | x
CC(C)(C)c1ccc(-c2nnc(SCC(=O)Nc3ccc(S(=O)(=O)Nc4nccs4)cc3)n2-c2ccc(Cl)cc2)cc1 | x | -44 | x | 3 | x | -78 | x
OCCNC(=S)Nc1ccc(Cl)c(Cl)c1 | -6 | -6 | 2 | -1 | 4 | -7 | x
Cc1ccc(S(=O)(=O)c2nc(S(C)(=O)=O)sc2N2CCC(C)CC2)cc1 | 5 | -1 | 1 | 28* | -6 | -7 | 1
O=c1c2ccc(F)cc2sn1-c1ccccc1 | 1 | 2 | x | 80* | 5 | 16 | 94*
C[C@@H]1ON(C)[C@H]2C[C@H]3c4[nH]c5c(-c6cc(Cl)cc(Cl)c6)cccc5c4CCN3C(=O)[C@@H]12 | x | 5 | x | -4 | -2 | 4 | x
CC(C)CSc1nnc(-c2ccco2)n1C | x | 0 | x | -6 | x | 2 | x
Cc1sc2nc(CSCC(=O)NC3(C#N)CCCCC3)[nH]c(=O)c2c1C | 2 | 3 | -5 | 25* | -2 | -2 | 5
O=S(=O)(C/C(=C/CO)S(=O)(=O)c1ccccc1)c1ccccc1 | -6 | -9 | 7 | 29* | -7 | -14 | 7
COC(=O)[C@@H](Cc1ccccc1)NC(=O)[C@H]1O[C@@H](n2cnc3c(=O)[nH]c(N)nc32)[C@H](O)[C@@H]1O | x | 2 | x | -2 | 3 | 2 | x
N#Cc1c2c(c(=S)n(-c3ccccc3)c1N)CCCC2 | 27 | 8 | 2 | 26* | 13 | 13 | 8
Cc1ccc2c(c1)CCCN2CC(=O)N(C)c1c(N)n(Cc2ccccc2)c(=O)[nH]c1=O | -7 | 5 | -15 | 33* | -16 | -16 | 3
Cc1nn(-c2ccccc2)c2c1C(c1ccc(F)cc1F)C(C#N)=C(N)O2 (centres undefined) | 6 | 2 | 6 | -1 | 1 | 9 | x
CCOC(=O)c1ccc(CC(=O)c2ccc(O)cc2O)o1 | -4 | -3 | -19 | 7 | -2 | 0 | x
